Measured values: ChEMBL document CHEMBL3102768, “Synthesis, biological evaluation and SAR of 3-benzoates of ingenol for treatment of actinic keratosis and non-melanoma skin cancer” (Bioorg Med Chem Lett, 2014)

Assays:
Keratinocyte [1] = test: Induction of proimflammatory activity in human primary epidermal keratinocytes assessed as IL-8 release after 6 hrs; type: functional, cell-based
Outline: (§1)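 Adult log-phase primary epidermal keratinocytes were seeded at 10,000 cells/well. Cells were incubated with titrated compound for 6 h at 37 °C in 5% CO2. Secreted IL8 was measured by Meso Scale 4-spot cytokine plates or by HTRF. EC50 and Emax were referenced to the maximal response of ingenol 3-angelate.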

Keratinocyte [2] = test: Induction of proimflammatory activity in human primary epidermal keratinocytes assessed as IL-8 release after 6 hrs relative to ingenol 3-angelate; type: functional; outline: as §1
HeLa = test: Induction of necrosis in human HeLa cells assessed as remaining metabolic activity after 30 mins by resazurin dye-based assay; type: functional; settings: 0.5 h, read-out: LC50 (the source's name)
Outline: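 HeLa cells were exposed to increasing concentrations up to 400 µM for 30 min at 37 °C. Metabolic activity was then measured with a resazurin-based dye (PrestoBlue). LC50 is the concentration giving 50% loss of metabolic activity.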

Keratinocyte [3] = test: Induction of proimflammatory activity in human primary epidermal keratinocytes assessed as TNFalpha release after 6 hrs relative to ingenol 3-angelate; type: functional
Outline: (§2)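 Adult log-phase primary epidermal keratinocytes were seeded at 10,000 cells/well. Cells were incubated with titrated compound for 6 h at 37 °C in 5% CO2. Secreted TNFα was measured by Meso Scale 4-spot cytokine plates. EC50 and Emax were referenced to the maximal response of ingenol 3-angelate.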

[4] = Immunostimulatory activity in polymorphonuclear leukocytes (unknown origin) assessed as induction of oxidative burst after 40 mins by fluorescence assay relative to ingenol 3-angelate; type: functional
Outline: (§3)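 PMN were isolated from fresh buffy coats. Cells were incubated 40 min at ambient temperature with titrated compound (top concentration 10 µM) pre-mixed with hydroethidine. Respiratory burst was read as fluorescence at ex 485/em 579 nm. EC50 is the concentration giving 50% of the maximum effect of ingenol 3-angelate; Emax is the maximal response relative to it.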

[5] = target: Protein kinase C delta type (Homo sapiens, UniProt Q05655); test: Activation of PKCdelta (unknown origin) after 40 mins
Sequence of Protein kinase C delta type (Q05655 whole entry): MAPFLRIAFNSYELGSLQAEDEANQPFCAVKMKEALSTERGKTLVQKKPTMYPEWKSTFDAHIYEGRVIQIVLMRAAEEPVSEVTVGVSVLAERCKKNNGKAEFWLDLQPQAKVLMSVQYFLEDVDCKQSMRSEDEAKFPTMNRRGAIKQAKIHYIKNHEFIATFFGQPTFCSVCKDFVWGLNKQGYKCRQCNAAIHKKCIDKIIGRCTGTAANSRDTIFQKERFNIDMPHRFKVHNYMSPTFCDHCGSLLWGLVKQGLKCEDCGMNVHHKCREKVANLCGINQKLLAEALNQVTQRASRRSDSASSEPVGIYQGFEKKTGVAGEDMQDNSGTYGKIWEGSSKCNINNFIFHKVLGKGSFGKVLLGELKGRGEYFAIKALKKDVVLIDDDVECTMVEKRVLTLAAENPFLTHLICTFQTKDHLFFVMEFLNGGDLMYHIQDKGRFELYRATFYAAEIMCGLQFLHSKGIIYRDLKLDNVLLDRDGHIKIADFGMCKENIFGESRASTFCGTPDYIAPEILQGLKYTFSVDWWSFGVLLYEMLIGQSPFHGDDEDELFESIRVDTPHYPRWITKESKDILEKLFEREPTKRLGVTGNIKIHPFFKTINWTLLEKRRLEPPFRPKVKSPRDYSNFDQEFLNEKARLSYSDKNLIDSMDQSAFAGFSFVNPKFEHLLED
Outline: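 In vitro PKCδ phosphorylation of a PKC peptide substrate, with 0.05 mg/mL phosphatidylserine and no diacylglycerol. Compounds were tested as a twelve-point semilog dilution series starting at 10 µM. The reaction was started with ATP and run 40 min at room temperature.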

Keratinocyte [6] = test: Induction of proimflammatory activity in human primary epidermal keratinocytes assessed as TNFalpha release after 6 hrs; type: functional, cell-based; outline: as §2
[7] = Immunostimulatory activity in polymorphonuclear leukocytes (unknown origin) assessed as induction of oxidative burst after 40 mins by fluorescence assay; type: functional, cell-based; outline: as §3
[8] = Chemical stability of the compound in aqueous buffer with less than 30% organic solvent assessed as compound recovery at pH 7.4 measured over 16 hrs by HPLC analysis; type: physicochemical; settings: read-out: Drug recovery
Outline: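 A DMSO stock was diluted into pre-heated (37 °C) aqueous buffer pH 7.4 to ≤30% v/v organic content. The solution was held at 37 °C in the HPLC autosampler and injected within 5 min, then repeatedly over 16 h. Recovery was taken from the decrease in compound peak area, with UV detection normally at 270 nm.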

## CC1=C[C@]23C(=O)[C@@H](C=C(CO)[C@@H](O)[C@]2(O)[C@H]1OC(=O)c1ccccc1Br)[C@H]1[C@@H](C[C@H]3C)C1(C)C
Keratinocyte [1]
  EC50: 2.3 nM
Keratinocyte [2]
  Emax: 93%
HeLa
  CC50: 141000 nM
Keratinocyte [3]
  Emax: 96%
[4]
  Emax: 99%
[5]
  EC50: 3.8 nM
Keratinocyte [6]
  EC50: 8.2 nM
[7]
  EC50: 4.3 nM
[8]
  remaining at 16 h: 44%

## CC1=C[C@]23C(=O)[C@@H](C=C(CO)[C@@H](O)[C@]2(O)[C@H]1OC(=O)c1ccccc1-c1ccccc1)[C@H]1[C@@H](C[C@H]3C)C1(C)C
Keratinocyte [1]
  EC50: 1.5 nM
Keratinocyte [2]
  Emax: 87%
HeLa
  CC50: 77000 nM
Keratinocyte [3]
  Emax: 91%
[4]
  Emax: 105%
[5]
  EC50: 3.3 nM
Keratinocyte [6]
  EC50: 1.6 nM
[7]
  EC50: 16 nM
[8]
  remaining at 16 h: 77%

## CC1=C[C@]23C(=O)[C@@H](C=C(CO)[C@@H](O)[C@]2(O)[C@H]1OC(=O)c1ccccc1Oc1ccccc1)[C@H]1[C@@H](C[C@H]3C)C1(C)C
Keratinocyte [1]
  EC50: 1.1 nM
Keratinocyte [2]
  Emax: 87%
HeLa
  CC50: 83000 nM
Keratinocyte [3]
  Emax: 86%
[4]
  Emax: 98%
[5]
  EC50: 13.1 nM
Keratinocyte [6]
  EC50: 1.4 nM
[7]
  EC50: 9.4 nM
[8]
  remaining at 16 h: 80%

## CC1=C[C@]23C(=O)[C@@H](C=C(CO)[C@@H](O)[C@]2(O)[C@H]1OC(=O)c1ccccc1Nc1ccccc1)[C@H]1[C@@H](C[C@H]3C)C1(C)C
Keratinocyte [1]
  EC50: 3.7 nM
Keratinocyte [2]
  Emax: 103%
HeLa
  CC50: 307000 nM
Keratinocyte [3]
  Emax: 120%
[4]
  Emax: 129%
[5]
  EC50: 4.2 nM
Keratinocyte [6]
  EC50: 5 nM
[7]
  EC50: 11 nM
[8]
  remaining at 16 h: 58%

## CNc1ccccc1C(=O)O[C@H]1C(C)=C[C@]23C(=O)[C@@H](C=C(CO)[C@@H](O)[C@]12O)[C@H]1[C@@H](C[C@H]3C)C1(C)C
Keratinocyte [1]
  EC50: 0.79 nM
Keratinocyte [2]
  Emax: 99%
HeLa
  CC50: 95000 nM
Keratinocyte [3]
  Emax: 134%
[4]
  Emax: 113%
[5]
  EC50: 2.5 nM
Keratinocyte [6]
  EC50: 1 nM
[7]
  EC50: 6.7 nM
[8]
  remaining at 16 h: 68%

## CC1=C[C@]23C(=O)[C@@H](C=C(CO)[C@@H](O)[C@]2(O)[C@H]1OC(=O)c1c(C)cccc1C)[C@H]1[C@@H](C[C@H]3C)C1(C)C
Keratinocyte [1]
  EC50: 62 nM
Keratinocyte [2]
  Emax: 66%
HeLa
  CC50: 97000 nM
Keratinocyte [3]
  Emax: 61%
[4]
  Emax: 123%
[5]
  EC50: 10.8 nM
Keratinocyte [6]
  EC50: 83 nM
[7]
  EC50: 13 nM
[8]
  remaining at 16 h: > 95%

## CC1=C[C@]23C(=O)[C@@H](C=C(CO)[C@@H](O)[C@]2(O)[C@H]1OC(=O)c1c(C)cccc1N)[C@H]1[C@@H](C[C@H]3C)C1(C)C
Keratinocyte [1]
  EC50: 8.2 nM
Keratinocyte [2]
  Emax: 118%
HeLa
  CC50: 146000 nM
Keratinocyte [3]
  Emax: 108%
[4]
  Emax: 117%
[5]
  EC50: 8 nM
Keratinocyte [6]
  EC50: 12 nM
[7]
  EC50: 8.6 nM
[8]
  remaining at 16 h: > 95%

## CC1=C[C@]23C(=O)[C@@H](C=C(CO)[C@@H](O)[C@]2(O)[C@H]1OC(=O)c1c(C)cccc1O)[C@H]1[C@@H](C[C@H]3C)C1(C)C
Keratinocyte [1]
  EC50: 71 nM
Keratinocyte [2]
  Emax: 105%
HeLa
  CC50: 199000 nM
Keratinocyte [3]
  Emax: 156%
[4]
  Emax: 125%
[5]
  EC50: 13.4 nM
Keratinocyte [6]
  EC50: 98 nM
[7]
  EC50: 9.4 nM
[8]
  remaining at 16 h: > 95%
